# High-throughput results: PubChem BioAssay, Sanford-Burnham Center for Chemical Genomics
# SENP7 inh = blocks the human protease SENP7; Q9BQF6; recombinant SENP7, Z-RLRGG-aminoluciferin luminescence, 40 min; inhibition, % at 5 µM; actives 1.5% (n = 330,000); AID 434973;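 active means inhibition above about 50% at the single test dose, limit read from the data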;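 further: plate controls were DMSO with enzyme for no effect and no enzyme buffer wells for full effect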
# SENP8 block-1 = inhibitors of human SENP8 protease | recombinant SENP8, Nedd8 substrate fluorescence | Q96LD8 | AID 602440 | actives 0.64% (n = 360,000) | inhibition, % at 20 µM; in the data active means inhibition mostly above about 40%, no sharp cut-off; inactive means mostly below about 27%
# SENP1 FRET inh = inhibitors of human SENP1 SUMO protease catalytic domain; recombinant SENP1 catalytic domain, CyPet-SUMO1-YPet FRET cleavage; inhibition, % at 10 µM; actives 0.21% (n = 360,000); AID 624204;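 active means inhibition at least 30% at 10 µM, raw YFP signal under a set limit, fluorescence ratio 0.5 to 1.5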;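 further: 0% = enzyme with DMSO and 100% = no enzyme wells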
#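 Material – human SENP1 catalytic domain · Input – SENP1 enzyme, 20 pM final · Compound dosing – single concentration of 10 µM compound, 0.5% DMSO final · Timing – enzyme reaction for 50 min at room temperature, dark · Measured by – FRET fluorescence in CFP and YFP emission channels · Control set – no-enzyme wells low, DMSO-plus-enzyme wells high control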
# Apaf-1 inh = human Apaf-1 inhibition. inhibition, % at 20 µM. O14727. reconstituted apoptosome caspase-3 activity, DEVD-Rh110 fluorescence. actives 0.71% (n = 330,000); active means inhibition of at least 40% at 20 µM;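 further: plate controls were DMSO wells for no effect and DEVD-CHO caspase inhibitor wells for full effect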
#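 Assay system – apoptosome proteins · Medium – Hepes buffer, pH 7.5 · Also added – cytochrome c with DEVD-Rh110 · Timing – 30 min compound preincubation, 50 min activation, room temperature · Detection – Rh110 fluorescence, excitation 480 nm, emission 540 nm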
# SENP6 inh = inhibitors of human SENP6 protease | Recombinant SENP6 catalytic domain, aminoluciferin luminescence | inhibition, % at 10 µM | actives 1.8% (n = 330,000) | AID 2599;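 active means inhibition above about 50% at the single tested dose, limit read from the data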;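 further: plate controls were DMSO wells with enzyme for no effect and DMSO wells lacking enzyme for full effect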
# Target sequence (Q9GZR1 628-1112 limits assumed): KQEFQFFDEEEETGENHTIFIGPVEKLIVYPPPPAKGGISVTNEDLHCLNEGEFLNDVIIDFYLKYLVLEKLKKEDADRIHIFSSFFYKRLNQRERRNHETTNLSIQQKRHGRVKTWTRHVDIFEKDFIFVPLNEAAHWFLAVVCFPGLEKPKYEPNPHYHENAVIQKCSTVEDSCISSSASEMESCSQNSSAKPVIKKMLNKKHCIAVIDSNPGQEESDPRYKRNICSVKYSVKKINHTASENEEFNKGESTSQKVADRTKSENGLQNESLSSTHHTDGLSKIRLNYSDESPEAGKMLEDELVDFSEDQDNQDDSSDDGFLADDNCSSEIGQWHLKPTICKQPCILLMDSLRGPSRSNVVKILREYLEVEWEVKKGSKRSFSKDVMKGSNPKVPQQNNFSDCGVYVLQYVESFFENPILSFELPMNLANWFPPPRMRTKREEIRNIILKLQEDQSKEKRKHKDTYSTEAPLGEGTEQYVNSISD
# SENP8 block-2 = SENP8 protease inhibition | purified SENP8, Z-RLRGG-aminoluciferin cleavage, luminescence | inhibition, % at 10 µM | actives 1.2% (n = 330,000); in the data active means inhibition above about 50%
# SENP8 confirm = confirmation of human SENP8 protease inhibitors. shares compounds with SENP7 inh. Recombinant SENP8, Z-RLRGG-aminoluciferin luminescence, 60 min. inhibition, % at 12.5 µM. actives 40% (n = 6,200);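 active means mean inhibition across replicates above about 50%, limit read from the data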
# SENP6 confirm = confirmation of human SENP6 protease inhibitors; shares compounds with SENP7 inh; recombinant SENP6, Z-RLRGG-aminoluciferin luminescence; inhibition, % at 12.5 µM; actives 58% (n = 6,200); AID 488915
# SENP7 conf = human SENP7 inhibition, confirmed; inhibition, % at 12.5 µM; recombinant SENP7, Z-RLRGG-aminoluciferin luminescence, 40 min; shares compounds with SENP7 inh; AID 488917; actives 69% (n = 6,200)
# Casp3 select = caspase-3 inhibition (SENP selectivity assay) | purified caspase-3, Z-DEVD-aminoluciferin luminescence, 60 min | actives 60% (n = 6,200) | inhibition, % at 12.5 µM | shares compounds with SENP7 inh;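 active means mean inhibition above about 50%, limit read from the data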;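 further: plate controls were enzyme with DMSO for no effect and wells without caspase-3 for full effect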
# Luc interf = interferes with luciferase luminescence in SENP counter-screen | shares compounds with SENP7 inh | inhibition, % at 12.5 µM | Pre-incubated SENP8/Z-RLRGG-aminoluciferin, luciferase luminescence interference | actives 39% (n = 6,200);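 active means mean inhibition above about 50% when retested at one dose, limit read from the data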;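 further: plate controls were DMSO wells with completed reaction for no effect and substrate without enzyme for full effect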
# Active calls of the source: *; i = inactive; · = no result shown. Sampled rows, rich in hits. Any-hit rate of the full collection: about 2.9%.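 How the source made its calls, unless noted: active means mean inhibition above about 50% in the one-dose retest (limit read from the data); inactive means the rest.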
SMILES,SENP7 inh,SENP8 block-1,SENP1 FRET inh,Apaf-1 inh,SENP6 inh,SENP8 block-2,SENP8 confirm,SENP6 confirm,SENP7 conf,Casp3 select,Luc interf
Brc1ccccc1/C=N/Nc1ccc2ccccc2n1,70*,-129,-1,14,75*,49,41,78*,91*,53*,46
CCC(C)(C)C1CCc2[nH]nc(C(=O)NCCNC(=O)OC(C)(C)C)c2C1 (centres undefined),-9,8,2,25,-4,5,·,·,·,·,·
Cc1cc(OCc2ccc(C(=O)n3cccn3)o2)ccc1Cl,31,12,0,17,50*,40,19,38,29,18,27
Nc1c(-c2ccc(Cl)cc2)nnn1-c1ccccc1,47,20,0,-5,51*,19,35,30,65*,50*,2
CN(c1ccccc1)c1ccc(/C=N/N2CCOCC2)cc1,31,-21,0,-3,52*,34,44,43,79*,49,31
COC(=O)CSc1nnc(-c2sc3ccccc3c2Cl)o1,56*,-306,-5,3,70*,28,-5,-3,5,9,2
COc1ccc(NC(=O)c2csc(C)c2)cc1OC,-2,4,0,5,-28,-9,·,·,·,·,·
CN(C)c1ccc(C(C(=O)NCc2ccccc2)N(Cc2cccnc2)C(=O)c2snc(C(N)=O)c2N)cc1 (centres undefined),8,-23,0,8,2,1,·,·,·,·,·
CC(C)[C@@H]1Cc2[nH]c(=S)[nH]c(=O)c2[C@H](CCc2ccccc2)O1,·,7,0,·,·,·,·,·,·,·,·
COc1ccc(-c2nc(-c3ccc(Br)cc3)no2)c(OC)c1,48,4,-2,-17,-6,-5,·,·,·,·,·
O=C(Nc1scc(-c2ccc(F)cc2)c1C(=O)O)c1ccco1,46,-114,-1,14,86*,71*,-6,77*,93*,87*,81*
O=C(N/N=C/c1ccccc1Cl)c1ccc(F)cc1,37,8,0,-14,69*,9,2,16,8,48,44
Cc1ccc(C2=Nc3ccccc3N=C(C(Cl)Cl)C2)cc1,58*,-65,-83,11,84*,69*,38,37,72*,86*,80*
CC1(C)CNC(=O)c2sc(NC(=O)c3ccccc3)nc2C1,-6,6,-1,-6,4,-6,·,·,·,·,·
COc1cccc(NC(=O)C(=S)NC2CCCCC2)c1,52*,19,1,15,-26,10,59*,65*,84*,48,33
COc1cc(/C=N/NC(=O)c2ccoc2C)cc(OC)c1OC,1,2,0,-5,-4,0,·,·,·,·,·
Cc1cccc(C(=O)Nc2scc(CC(C)C)c2C(=O)O)c1,9,-20,3,22,26,19,·,·,·,·,·
Brc1ccc2nc(-c3ccco3)c(CC3CCCCC3)n2c1,·,-26,-13,·,·,·,·,·,·,·,·
COCCn1c(-c2ccco2)csc1=Nc1cccnc1,-5,9,0,-2,4,0,·,·,·,·,·
O=C(O)c1ccc(N/N=C/c2ccc(-c3cccc(Cl)c3)o2)cc1,13,-449,-46,-9,1,58*,82*,82*,90*,7,82*
Cn1nc(C(=O)Nc2ccc3c(c2)OCCO3)cc1C(=O)O,66*,6,2,0,56*,40,56*,54*,86*,85*,64*
O=C(NC1CCCCCC1)c1cc2ccccc2oc1=O,56*,-136,-1,17,73*,40,50*,60*,68*,63*,19
CC(C)CN(C(=O)COc1ccc2ccc(=O)oc2c1)C1CCS(=O)(=O)C1 (centres undefined),5,-264,2,3,-7,4,·,·,·,·,·
CN(C)/C=N/c1sc2c(c1C#N)CCC2,-11,17,1,-2,-23,-11,·,·,·,·,·
Cc1ccc(C(=O)/C=C/Nc2ccccc2C(N)=O)o1,10,-312,-61,2,7,-15,·,·,·,·,·
SMILES,SENP7 inh,SENP8 block-1,SENP1 FRET inh,Apaf-1 inh,SENP6 inh,SENP8 block-2,SENP8 confirm,SENP6 confirm,SENP7 conf,Casp3 select,Luc interf
NC(=O)c1ccc(NC(=O)c2cccc(Oc3ccccc3)c2)cc1,68*,9,1,3,38,10,-28,-9,0,16,-3
O=C(O)COc1ccc(=O)n(-c2ccccc2)n1,10,25,3,7,0,-2,·,·,·,·,·
O=C(CSc1nc2ccccc2o1)c1ccccc1,71*,12,0,2,67*,46,68*,69*,85*,61*,62*
O=C(NC1CCCC1)c1nc(-c2c(F)cccc2F)oc1-c1ccccc1,·,-171,6,·,·,·,·,·,·,·,·
Cn1c(N=Nc2ccccc2)nc2ccccc21,101*,66*,2,9,-4,97*,-16,99*,103*,94*,97*
O=C(Nc1ccc(C(=O)N2CCCC2)cc1)C1CCC1,·,2,0,·,·,·,·,·,·,·,·
Cc1nnc(NC(=O)c2ccccc2F)s1,-1,14,2,-19,-3,-8,·,·,·,·,·
Cc1ccc(C(=O)OCC(=O)Nc2cccc(S(=O)(=O)N3CCCCC3)c2)s1,·,10,0,·,·,·,·,·,·,·,·
COc1ccc(-c2nc(-c3ccc(Br)o3)no2)cc1OC,14,2,0,-45,3,10,·,·,·,·,·
CCCNS(=O)(=O)c1ccc(NC(=O)c2ccccn2)cc1,57*,16,1,-6,69*,41,36,35,79*,76*,58*
COc1ccc2sc(-c3ccc(N(C)C)cc3)c(C#Cc3cncn3C)c2c1,9,i,-24,31,13,0,·,·,·,·,·
Cc1ccsc1/C=N/n1cnnc1,-3,11,0,-9,-36,-8,·,·,·,·,·
COc1ccc(C(=O)C(C)OC(=O)CNC(=O)c2ccco2)cc1 (centres undefined),-1,6,2,-8,5,2,·,·,·,·,·
